# From ChEMBL document CHEMBL1938242, “In vivo evaluation of oral anti-tumoral effect of 3,4-dihydroquinazoline derivative on solid tumor” (Bioorg Med Chem Lett, 2012)
# Calls of active or inactive are those of the source. The rule behind the calls is not given here.
# Legend:
# Mus musculus [1] = assay: Antinociceptive activity in po dosed mouse assessed as time of latency at 100 mg/kg, po administered 1 hr before hot plate test; assay type: functional, organism-based; parameters: dose 100 mg/kg
# Mus musculus [2] = assay: Toxicity in athymic nu/nu BALB/c mouse bearing human A549 cells assessed as change in total body weight at 10 mg/kg, ip administered twice per week for consecutive 39 days; assay type: organism-based; parameters: dose 10 mg/kg, route intraperitoneal; settings: in vivo, 936 h
# Outline: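 Mice bearing A549 s.c. flank xenografts, n = 5 per group, given 10 mg/kg ip in ethanol:Cremophor EL:water 1:1:18, twice weekly over 39 days starting day 8. Total body weights tracked through the study and compared with vehicle control. Mean ± SE.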
# A549 [3] = assay: Antitumor activity against human A549 cells xenografted in athymic nu/nu BALB/c mouse assessed as tumor growth inhibition at 10 mg/kg, ip administered twice per week for consecutive 39 days; assay type: functional; settings: 936 h, route intraperitoneal, read-out: GI
# Outline: (§1)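 A549 s.c. flank xenografts (5 × 10⁶ cells) in BALB/c nu/nu mice, n = 5. From day 8, given 10 mg/kg ip in ethanol:Cremophor EL:water 1:1:18, twice weekly for 39 days. Excised tumors weighed at the end. Inhibition % = 100 × (C − T)/C using mean tumor weights versus vehicle. Mean ± SE.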
# A549 [4] = assay: Antitumor activity against human A549 cells xenografted in athymic nu/nu BALB/c mouse assessed as decrease in tumor volume at 10 mg/kg, ip administered twice per week for consecutive 39 days (reference value: 224.40 +/- 60.34 mm3); assay type: functional; settings: route intraperitoneal
# A549 [5] = assay: Antitumor activity against human A549 cells xenografted in athymic nu/nu BALB/c mouse assessed as decrease in tumor weight at 10 mg/kg, ip administered twice per week for consecutive 39 days (reference value: 0.358 +/- 0.052 g); assay type: functional; settings: route intraperitoneal; outline: as §1
# A549 [6] = assay: Antitumor activity against human A549 cells xenografted in athymic nu/nu BALB/c mouse assessed as tumor growth inhibition at 1 mg/kg, po administered 5 times weekly for consecutive 39 days; assay type: functional; settings: A549, 936 h, read-out: GI
# Mus musculus [7] = assay: Antinociceptive activity in po dosed mouse assessed as inhibition of acetic acid-induced writhing measured every 5 mins for 20 mins pretreated 1 hr before acetic acid challenge; assay type: functional, organism-based
# Outline: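 Mice (n = 7 per group) given 10 or 50 mg/kg orally; 1 h later injected ip with 0.7% (v/v) acetic acid, 10 mL/kg. After a 5-min delay, writhes counted for 20 min. Comparison with vehicle controls by Dunnett's test; mean ± S.D.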
# Mus musculus [8] = assay: Antinociceptive activity in po dosed mouse assessed as time of latency at 10 or 50 mg/kg, po administered 1 hr before hot plate test; assay type: functional, organism-based; parameters: dose 50 mg/kg
# Outline: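 Mice (n = 10 per group) given 10 or 50 mg/kg orally; 1 h later placed on a hot plate at 55 ± 0.5 °C. Latency recorded at 0 and 30 min. Comparison with vehicle control by Dunnett's test; mean ± S.D.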
# A549 [9] = assay: Antitumor activity against human A549 cells xenografted in athymic nu/nu BALB/c mouse assessed as decrease in tumor volume at 1 mg/kg, po administered 5 times weekly for consecutive 39 days (reference value: 224.40 +/- 60.34 mm3); assay type: functional
# Outline: (§2)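 A549 cells (5 × 10⁶) injected s.c. into the left flank of BALB/c nu/nu mice, n = 5 per group. At day 8 (nodules ca. 3 mm³), oral dosing at 1 or 5 mg/kg in ethanol:Cremophor EL:water 1:1:18, five times weekly for 39 days. Caliper measurement weekly; volume from length, width and height. Mean ± SE; Dunnett's test versus vehicle.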
# A549 [10] = assay: Antitumor activity against human A549 cells xenografted in athymic nu/nu BALB/c mouse assessed as decrease in tumor volume at 5 mg/kg, po administered 5 times weekly for consecutive 39 days (reference value: 224.40 +/- 60.34 mm3); assay type: functional; outline: as §2
# A549 [11] = assay: Antitumor activity against human A549 cells xenografted in athymic nu/nu BALB/c mouse assessed as tumor growth inhibition at 5 mg/kg, po administered 5 times weekly for consecutive 39 days; assay type: functional; settings: A549, 936 h, read-out: GI
# A549 [12] = assay: Antitumor activity against human A549 cells xenografted in athymic nu/nu BALB/c mouse assessed as decrease in tumor volume at 5 mg/kg, po administered 5 times weekly for consecutive 39 days relative to paclitaxel; assay type: functional; outline: as §2
# A549 [13] = assay: Antitumor activity against human A549 cells xenografted in athymic nu/nu BALB/c mouse assessed as decrease in tumor weight at 1 mg/kg, po administered 5 times weekly for consecutive 39 days (reference value: 0.358 +/- 0.052 g); assay type: functional
# A549 [14] = assay: Antitumor activity against human A549 cells xenografted in athymic nu/nu BALB/c mouse assessed as decrease in tumor weight at 5 mg/kg, po administered 5 times weekly for consecutive 39 days (reference value: 0.358 +/- 0.052 g); assay type: functional
# Mus musculus [15] = assay: Toxicity in athymic nu/nu BALB/c mouse bearing human A549 cells assessed as decrease in body weight at 5 mg/kg, po administered 5 times weekly for consecutive 39 days measured on day 19 to 22 post dosing; settings: in vivo, 936 h
# [16] = biological target: Voltage-dependent N-type calcium channel subunit alpha-1B (Homo sapiens, UniProt Q00975); assay: Inhibition of N-type calcium channel alpha 1 B
# A549 [17] = assay: Antitumor activity against human A549 cells xenografted in po dosed athymic nu/nu BALB/c mouse assessed as decrease in tumor volume administered 5 times weekly for consecutive 39 days; assay type: functional, organism-based; outline: as §2
# Mus musculus [18] = assay: Toxicity in athymic nu/nu BALB/c mouse bearing human A549 cells assessed as change in total body weight at 1 to 5 mg/kg, po administered 5 times weekly for consecutive 39 days; assay type: organism-based; parameters: dose 1-5 mg/kg, route oral; settings: in vivo, 936 h
# Outline: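 A549 cells (5 × 10⁶ cells/mL) were injected s.c. into the left flank of BALB/c nu/nu nude mice. After 8 days, once nodules were visible (ca. 3 mm³), mice got oral doses in ethanol:Cremophor EL:distilled water (1:1:18) five times per week for 39 days, with vehicle-only controls (n = 5/group). Total body weights were followed over the period (mean ± SE; Dunnett's test versus control).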
# Sequence of Voltage-dependent N-type calcium channel subunit alpha-1B (Q00975 whole entry): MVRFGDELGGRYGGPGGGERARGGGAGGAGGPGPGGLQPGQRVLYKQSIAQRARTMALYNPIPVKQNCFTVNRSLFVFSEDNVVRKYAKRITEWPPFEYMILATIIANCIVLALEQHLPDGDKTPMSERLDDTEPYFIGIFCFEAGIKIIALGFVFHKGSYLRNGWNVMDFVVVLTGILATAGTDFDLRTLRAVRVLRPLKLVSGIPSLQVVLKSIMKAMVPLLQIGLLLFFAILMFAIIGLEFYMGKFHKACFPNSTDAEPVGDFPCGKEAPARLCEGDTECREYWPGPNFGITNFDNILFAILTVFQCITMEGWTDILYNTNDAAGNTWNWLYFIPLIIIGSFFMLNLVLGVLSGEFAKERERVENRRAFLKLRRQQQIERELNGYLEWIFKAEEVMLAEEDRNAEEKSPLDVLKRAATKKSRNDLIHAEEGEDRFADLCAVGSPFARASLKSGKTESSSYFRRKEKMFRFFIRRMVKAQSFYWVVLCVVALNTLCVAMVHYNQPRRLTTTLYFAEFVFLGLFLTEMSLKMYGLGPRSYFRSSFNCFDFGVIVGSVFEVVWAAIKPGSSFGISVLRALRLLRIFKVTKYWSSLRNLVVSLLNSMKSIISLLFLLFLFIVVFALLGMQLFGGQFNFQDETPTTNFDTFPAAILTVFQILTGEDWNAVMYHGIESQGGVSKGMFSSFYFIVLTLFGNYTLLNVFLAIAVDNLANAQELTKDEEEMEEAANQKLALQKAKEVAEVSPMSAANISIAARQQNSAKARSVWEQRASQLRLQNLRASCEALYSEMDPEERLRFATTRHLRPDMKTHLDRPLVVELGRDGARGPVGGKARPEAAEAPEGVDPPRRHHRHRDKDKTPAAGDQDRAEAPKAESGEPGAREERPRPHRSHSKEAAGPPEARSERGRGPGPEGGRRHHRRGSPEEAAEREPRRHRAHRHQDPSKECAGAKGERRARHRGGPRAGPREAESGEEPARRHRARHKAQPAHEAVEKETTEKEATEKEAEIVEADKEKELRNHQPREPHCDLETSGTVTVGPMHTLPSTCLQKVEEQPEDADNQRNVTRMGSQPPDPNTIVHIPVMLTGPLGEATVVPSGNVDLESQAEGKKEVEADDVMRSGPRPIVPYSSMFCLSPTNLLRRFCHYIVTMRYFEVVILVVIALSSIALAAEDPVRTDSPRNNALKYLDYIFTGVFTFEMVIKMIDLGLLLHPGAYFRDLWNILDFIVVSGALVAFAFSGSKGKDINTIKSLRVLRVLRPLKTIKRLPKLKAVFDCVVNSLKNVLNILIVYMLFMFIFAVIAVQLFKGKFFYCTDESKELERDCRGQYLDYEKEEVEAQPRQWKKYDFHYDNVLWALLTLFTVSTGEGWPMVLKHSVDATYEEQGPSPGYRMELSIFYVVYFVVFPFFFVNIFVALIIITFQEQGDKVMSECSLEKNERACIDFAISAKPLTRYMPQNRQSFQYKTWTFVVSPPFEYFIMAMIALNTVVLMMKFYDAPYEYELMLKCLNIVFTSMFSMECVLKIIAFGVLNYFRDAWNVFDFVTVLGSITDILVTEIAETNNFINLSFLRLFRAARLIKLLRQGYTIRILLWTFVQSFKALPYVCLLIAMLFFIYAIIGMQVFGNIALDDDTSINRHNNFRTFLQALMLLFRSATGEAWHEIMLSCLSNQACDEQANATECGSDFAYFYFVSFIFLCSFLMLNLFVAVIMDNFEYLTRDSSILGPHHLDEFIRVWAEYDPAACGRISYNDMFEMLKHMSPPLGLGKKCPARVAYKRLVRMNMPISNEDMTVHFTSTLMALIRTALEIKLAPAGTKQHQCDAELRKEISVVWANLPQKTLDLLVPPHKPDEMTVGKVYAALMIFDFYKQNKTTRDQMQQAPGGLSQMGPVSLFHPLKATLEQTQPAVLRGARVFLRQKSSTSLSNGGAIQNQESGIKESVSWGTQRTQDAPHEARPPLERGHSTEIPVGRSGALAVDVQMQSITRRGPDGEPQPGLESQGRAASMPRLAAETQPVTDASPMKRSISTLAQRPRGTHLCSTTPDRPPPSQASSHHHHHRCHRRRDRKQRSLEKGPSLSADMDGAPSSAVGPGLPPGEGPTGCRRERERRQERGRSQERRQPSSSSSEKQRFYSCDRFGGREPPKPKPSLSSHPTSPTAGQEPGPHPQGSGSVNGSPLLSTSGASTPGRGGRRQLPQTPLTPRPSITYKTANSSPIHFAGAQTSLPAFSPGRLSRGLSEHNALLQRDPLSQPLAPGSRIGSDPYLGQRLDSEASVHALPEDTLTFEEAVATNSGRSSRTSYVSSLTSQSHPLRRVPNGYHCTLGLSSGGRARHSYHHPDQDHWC
structure (smiles),measurement,setting,value
CC(C)Cc1ccc(C(C)C(=O)O)cc1 (stereo not drawn),Activity,Mus musculus [1],Active
CC(=O)O[C@H]1C(=O)[C@@]2(C)[C@H]([C@H](OC(=O)c3ccccc3)[C@]3(O)C[C@H](OC(=O)[C@H](O)[C@@H](NC(=O)c4ccccc4)c4ccccc4)C(C)=C1C3(C)C)[C@]1(OC(C)=O)CO[C@@H]1C[C@@H]2O [PACLITAXEL],Activity,Mus musculus [2],Non-toxic
same,inhibition in vivo at 10 mg/kg,A549 [3],53%
same,Activity,A549 [4],22.9 mm3
same,Activity,A549 [5],0.17 g
CN(C)CCCCCN(C)C1=Nc2ccccc2C(CC(=O)NCc2ccccc2)N1c1ccc(-c2ccccc2)cc1.Cl.Cl (stereo not drawn),inhibition in vivo at 1 mg/kg,A549 [6],60%
same,Activity,Mus musculus [7],Dose-dependent effect
same,Activity,Mus musculus [8],inactive
same,Activity,A549 [9],27.05 mm3
same,Activity,A549 [10],7.9 mm3
same,inhibition in vivo at 5 mg/kg,A549 [11],67%
same,fold change (FC),A549 [12],3
same,Activity,A549 [13],0.142 g
same,Activity,A549 [14],0.12 g
same,Activity,Mus musculus [15],Toxic
same,IC50,[16],4.9 µM
same,Activity,A549 [17],Dose-dependent effect
same,Activity,Mus musculus [18],Non-toxic
